PubChem BioAssay
Results filed as inconclusive are left out.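 How the source made its calls, unless noted: active means viability increase at or above a cutoff of the median across tested compounds plus 3 SD (cut at about 8.5% in these data, passing the limit was not always enough); inconclusive means some gains above the cutoff, reason not given; inactive means the rest.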

What was measured:
[1] = S. cerevisiae growth inhibition in permissive medium (OD615), pilot counter-assay for S. cerevisiae lifespan shortening project, permissive growth control (AID 705;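 active means growth inhibition above 25% in both replicates, a cutoff set 3 SD above the mean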); conditions: OD615, 24 h, at 10 µM, hits give high values
Outline: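 System: S. cerevisiae with engineered DeaD lifespan system. Medium: SC raffinose/galactose permissive medium. Doses: single compound dose of 10 µM, 0.25% DMSO final. Schedule: 24 h exposure, 30 °C. Measured by: OD615 turbidity read. Read-out: growth inhibition.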

[2] = S. cerevisiae growth inhibition in restrictive medium, OD615, pilot screen, restrictive growth control, yeast lifespan reduction project (AID 706;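 active means growth inhibition above a set limit, 3 SD over mean compound inhibition, in both replicates, cut at about 43% in these data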;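 further: modified DeaD lifespan yeast strain shifted to restrictive glucose medium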); conditions: OD615, 48 h, at 10 µM, hits give high values
Outline: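 Assay system – genetically modified Saccharomyces cerevisiae, DeaD replicative lifespan assay strain · Medium – CSMM-D glucose medium · Doses – 10 µM compound, 0.25% DMSO · Times – 4 h pre-incubation, 48 h exposure at 30 °C · Signal – optical density at 615 nm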

[3] = doxorubicin toxicity protection in MRP-1 cells – H69AR cells, CellTiter-Glo, duplicate, MRP-1 activator project, pilot screen (AID 807); conditions: H69AR viability with doxorubicin, CellTiter-Glo luminescence; at 10 µM; hits give high values;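 further: compound pretreatment 18-22 h then 72 h combined with doxorubicin; 0% = doxorubicin alone and 100% = vehicle without doxorubicin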
[4] = viability of HCT116 without oncogenic beta-catenin – human colon tumor cells, pilot screen (AID 823;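 active means cell viability at or below a set limit in both duplicate runs, the limit being the all-compound median minus 4 SD, cut at about 23% in these data, passing the limit was not always enough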;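 further: 0% = wells killed by 20 µM Hyamine and 100% = untreated DMSO cell wells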); conditions: HCT116 beta-catenin knockout viability, CellTiter-Glo, 60 h; at 10 µM; hits give low values
[5] = viability of PTEN-null HCT116 cells – cell-based, HCT116 clonal line, CellTiter-Glo, pilot screen (AID 824;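 active means viability at or below 27.92% in each of two runs, the all-compound median minus 4 SD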;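 further: 0% = 20 µM Hyamine control and 100% = vehicle cell control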); conditions: HCT116 PTEN-deleted viability, 60 h, at 10 µM, hits give low values
[6] = RAM pathway blockade in budding yeast – dse1pr::URA3 reporter, 5-FOA selection, pilot screen (AID 869;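 active means inhibition over a set limit, the all-compound mean plus 3 SD, in both replicate runs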;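 further: 0% = DMSO wells with no growth and 100% = 10 µM 1-NA-PP1 with full growth; RAM network block rescues cells from 5-FOA so hits raise OD615 growth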); conditions: S. cerevisiae dse1pr::URA3 5-FOA growth, OD615, 2 d; at 10 µM; hits give high values; strain carries analog-sensitive mutant Cbk1 kinase
[7] = RAM signaling pathway blockade in yeast – S. cerevisiae, Pdr1DBD-CYC8 efflux-inhibited sensitized strain, primary screen (AID 1298;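 active means RAM network inhibition above 8.4% in each of two replicates, 3 SD over the compound average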;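 further: 0% = DMSO untreated cells without growth and 100% = 10 µM 1-NA-PP1 full growth; higher means more yeast growth rescued from 5-FOA killing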); conditions: S. cerevisiae cbk1-as DSE1-URA3 strain, 5-FOA growth OD615, 2 d; at 50 µM; hits give high values

O=C(CSc1nnc2scc(-c3ccccc3)n12)c1ccc2c(c1)OCCO2
inactive: growth inhibition [1] 1.86% | growth inhibition [2] 0.4% | viability increase [3] -2.27% | viability [4] 99.5% | viability [5] 93.1% | inhibition [6] 3.66% | RAM network inhibition [7] 7.73%

CSc1cccc(NC(=O)CN(c2cc(C)ccc2C)S(C)(=O)=O)c1
inactive: growth inhibition [1] -4.02% | growth inhibition [2] -2.52% | viability increase [3] -3.54% | viability [4] 77.4% | viability [5] 79.8% | inhibition [6] -0.95% | RAM network inhibition [7] 1.46%

FC(F)(F)c1cccc(-c2ccc(-c3csnn3)o2)c1
inactive: growth inhibition [1] -0.85% | growth inhibition [2] 6.13% | viability increase [3] -0.47% | viability [4] 82.2% | viability [5] 83.6% | inhibition [6] 1.4% | RAM network inhibition [7] 9.48%

CC(=O)Oc1c2occc2cc2ccc(=O)oc12
inactive: growth inhibition [1] -10.4% | growth inhibition [2] -1.74% | viability increase [3] -2.14% | viability [4] 92.7% | viability [5] 90.5% | inhibition [6] 0.425% | RAM network inhibition [7] -1.95%

O=C(O)COc1ccc(Br)cc1/C=N/O
inactive: growth inhibition [1] 5.41% | growth inhibition [2] 3.78% | viability increase [3] -2.11% | viability [4] 92.7% | viability [5] 85.4% | inhibition [6] 0.975% | RAM network inhibition [7] 2.5%

CCn1c(C2CC(=O)N(Cc3ccccc3)C2)nc2ccccc21 (configuration not stated)
inactive: growth inhibition [1] 7.85% | growth inhibition [2] 7.52% | viability increase [3] -2.06% | viability [4] 102% | viability [5] 91.3% | inhibition [6] -0.3% | RAM network inhibition [7] 4.25%

C=CCN1C(=O)C2C(C(=O)NC)C3(C)C=CC2(O3)C1C(=O)NCc1ccc(OC)cc1 (configuration not stated)
inactive: growth inhibition [1] -5.37% | growth inhibition [2] 3.69% | viability increase [3] 1.33% | viability [4] 103% | viability [5] 99.9% | inhibition [6] 0.89% | RAM network inhibition [7] 0.49%

Cc1ccc(CCN2CC(C(=O)NCc3cccnc3)CC2=O)cc1 (configuration not stated)
inactive: growth inhibition [1] 6% | growth inhibition [2] 5.13% | viability increase [3] -0.64% | viability [4] 104% | viability [5] 94.5% | inhibition [6] 2.59% | RAM network inhibition [7] -0.99%

CCC1CCCCN1C(=O)CSc1nc2c(cnn2-c2ccc(C)cc2)c(=O)[nH]1 (configuration not stated)
inactive: growth inhibition [1] -3.04% | growth inhibition [2] -5.33% | viability increase [3] -3.73% | viability [4] 97.2% | viability [5] 87.1% | inhibition [6] 1.71% | RAM network inhibition [7] 6.97%

COCc1cc(=O)n2[nH]c(-c3cccc(Br)c3)cc2n1
inactive: growth inhibition [1] -25.1% | growth inhibition [2] -16.1% | viability increase [3] -2.23% | viability [4] 92.9% | viability [5] 86.7% | inhibition [6] 0.76% | RAM network inhibition [7] 5.82%

c1ccc(-c2cnnc(N3CCCCC3)n2)cc1
inactive: growth inhibition [1] -4.88% | growth inhibition [2] 8.84% | viability increase [3] -1.75% | viability [4] 102% | viability [5] 97.4% | inhibition [6] 0.13% | RAM network inhibition [7] 5.69%

COc1ccc(CSc2nncn2N)cc1Br
inactive: growth inhibition [1] 8.95% | growth inhibition [2] 5.08% | viability increase [3] -2.01% | viability [4] 101% | viability [5] 90.8% | inhibition [6] 1.08% | RAM network inhibition [7] 0.88%

C=CCn1c(=N)c(C(=O)OCC)cc2c(=O)n3cc(C)ccc3nc21
inactive: growth inhibition [1] 1.62% | growth inhibition [2] 0.61% | viability increase [3] -1.79% | viability [4] 87% | viability [5] 87.4% | inhibition [6] 1.7% | RAM network inhibition [7] 3.98%

CCCCNc1nc2c(c(=O)n(C)c(=O)n2C)n1CCC
inactive: growth inhibition [1] -8.32% | growth inhibition [2] -0.415% | viability increase [3] 0.36% | viability [4] 97.1% | viability [5] 96% | inhibition [6] -0.375% | RAM network inhibition [7] 1.74%

COc1cc(C)c(N(C(C)=O)c2ccccc2)c(C)c1
inactive: growth inhibition [1] -10.7% | growth inhibition [2] -17.4% | viability increase [3] -0.85% | viability [4] 92.2% | viability [5] 87.3% | inhibition [6] 1.97% | RAM network inhibition [7] 5.22%

CCn1ccnc1C(O)c1cccc(OC)c1OC (configuration not stated)
inactive: growth inhibition [1] -8.24% | growth inhibition [2] -3.01% | viability increase [3] -0.74% | viability [4] 108% | viability [5] 96.3% | inhibition [6] 2.75% | RAM network inhibition [7] 3.57%

COc1ccc(-n2c(SCC(=O)Nc3cc(C)on3)nc3c(c2=O)SCC3)cc1
inactive: growth inhibition [1] -13.1% | growth inhibition [2] -6.83% | viability increase [3] 0.28% | viability [4] 112% | viability [5] 95.5% | inhibition [6] 4.46% | RAM network inhibition [7] 6.81%

CC(=O)Nc1cc2c(cc1C(=O)c1ccccc1)OCCO2
inactive: growth inhibition [1] -3.76% | growth inhibition [2] 7.87% | viability increase [3] -0.99% | viability [4] 95.2% | viability [5] 92.9% | inhibition [6] 1.35% | RAM network inhibition [7] 0.89%

COC(=O)CSC1=C(C#N)C(c2ccccc2F)CC(=O)N1 (configuration not stated)
inactive: growth inhibition [1] -9.32% | growth inhibition [2] -6.92% | viability increase [3] -2.29% | viability [4] 92.6% | viability [5] 94.1% | inhibition [6] 1.32% | RAM network inhibition [7] 0.84%

Cc1cccc(C(=O)Nc2cc(=O)n(C)c(=O)n2C)c1
inactive: growth inhibition [1] -14.2% | growth inhibition [2] -21.9% | viability increase [3] -0.85% | viability [4] 105% | viability [5] 92.4% | inhibition [6] 0.905% | RAM network inhibition [7] 1.04%

O=C(O)CCCC(=O)N1CCc2cc(S(=O)(=O)N3CCc4ccccc43)ccc21
inactive: growth inhibition [1] -2.29% | growth inhibition [2] -2.17% | viability increase [3] -0.98% | viability [4] 90.7% | viability [5] 91.8% | inhibition [6] 1.98% | RAM network inhibition [7] 1.3%

O=C(CN1CCOc2ccccc21)NC1CCN(Cc2ccccc2)CC1
inactive: growth inhibition [1] -5.57% | growth inhibition [2] -4.21% | viability increase [3] -3.28% | viability [4] 77% | viability [5] 85.5% | inhibition [6] 3.18% | RAM network inhibition [7] 5.65%

O=C(Nc1ccc2ccccc2c1)c1cccnc1
inactive: growth inhibition [1] -3.92% | growth inhibition [2] 2.79% | viability increase [3] -3.85% | viability [4] 93.2% | viability [5] 81.5% | inhibition [6] 1.27% | RAM network inhibition [7] 4.91%

CCOc1ccc(N(CC(=O)Nc2ccc3c(c2)OCCO3)S(=O)(=O)c2c(C)noc2C)cc1
inactive: growth inhibition [1] -6.29% | growth inhibition [2] -0.165% | viability increase [3] -3.41% | viability [4] 81.6% | viability [5] 87% | inhibition [6] 3.58% | RAM network inhibition [7] 4.67%

COc1ccc(OC)c2sc(NC(=O)CCS(=O)(=O)c3ccccc3)nc12
inactive: growth inhibition [1] -8.91% | growth inhibition [2] -10.2% | viability increase [3] -8.72% | viability [4] 36.1% | viability [5] 44.3% | inhibition [6] 4.41% | RAM network inhibition [7] 11%

CC1CC(C)CN(c2nc3c(c(=O)[nH]c(=O)n3C)n2CCSc2nc3ccccc3o2)C1 (configuration not stated)
inactive: growth inhibition [1] -8.58% | growth inhibition [2] -7.3% | viability increase [3] -2.41% | viability [4] 93.2% | viability [5] 93.6% | inhibition [6] 0.335% | RAM network inhibition [7] -0.32%

Cc1c(C(=O)NCc2ccc3c(c2)OCO3)oc2ccc(S(=O)(=O)N3CCCCCC3)cc12
inactive: growth inhibition [1] -14% | growth inhibition [2] -7.72% | viability increase [3] -1.19% | viability [4] 77.5% | viability [5] 77.3% | inhibition [6] 1.82% | RAM network inhibition [7] 10.9%

CN1C(=O)CC(N2CCC(c3nc4ccccc4[nH]3)CC2)C1=O (configuration not stated)
inactive: growth inhibition [1] -11.7% | growth inhibition [2] -11.2% | viability increase [3] -0.66% | viability [4] 112% | viability [5] 98.9% | inhibition [6] 3.77% | RAM network inhibition [7] 3.31%

CN(CC(CC(=O)Nc1nncs1)c1ccccc1)S(=O)(=O)c1ccccc1 (configuration not stated)
inactive: growth inhibition [1] -13.9% | growth inhibition [2] -11.4% | viability increase [3] -1.16% | viability [4] 96.2% | viability [5] 81.2% | inhibition [6] 1.82% | RAM network inhibition [7] 3.38%

CCNS(=O)(=O)c1ccc(NC(=O)c2cccnc2)cc1
inactive: growth inhibition [1] 1.24% | growth inhibition [2] 8.7% | viability increase [3] 0.48% | viability [4] 95% | viability [5] 99.6% | inhibition [6] 1.61% | RAM network inhibition [7] 6.74%

O=C(Nc1cccc2ccccc12)N1CCN(c2ccc(F)cc2)CC1
inactive: growth inhibition [1] -12.3% | growth inhibition [2] -14.3% | viability increase [3] -1.74% | viability [4] 98.6% | viability [5] 98.8% | inhibition [6] 1.88% | RAM network inhibition [7] 3.08%

Cc1cc(C)n2nc(SCC(=O)Nc3ccc(F)cc3)nc2n1
inactive: growth inhibition [1] -11.7% | growth inhibition [2] -10.9% | viability increase [3] -1.21% | viability [4] 111% | viability [5] 98.5% | inhibition [6] 2.25% | RAM network inhibition [7] -0.94%

COc1ccc(OC)c(NC(=O)c2ccc(NC(C)=O)cc2)c1
inactive: growth inhibition [1] -22.5% | growth inhibition [2] -12.5% | viability increase [3] 0.76% | viability [4] 109% | viability [5] 101% | inhibition [6] 1.2% | RAM network inhibition [7] 5.24%

O=C1C(=O)N(CCO)C(c2ccccc2)/C1=C(\O)c1ccccc1 (configuration not stated)
inactive: growth inhibition [1] -18.6% | growth inhibition [2] -8.67% | viability increase [3] 0.49% | viability [4] 99.7% | viability [5] 101% | inhibition [6] 1.29% | RAM network inhibition [7] 0.42%

C=C(C)Cn1c(COc2ccccc2)nnc1SCC(=O)O
inactive: growth inhibition [1] -9.65% | growth inhibition [2] -7.02% | viability increase [3] -4.09% | viability [4] 89.7% | viability [5] 90.6% | inhibition [6] 0.3% | RAM network inhibition [7] 0.88%

O=C(NCc1ccncc1)C(F)(F)C(F)(F)C(=O)NCc1ccncc1
inactive: growth inhibition [1] -0.215% | growth inhibition [2] -3.65% | viability increase [3] -1.87% | viability [4] 93.9% | viability [5] 85.4% | inhibition [6] 1.33% | RAM network inhibition [7] 1.22%
